According to ChEMBL document CHEMBL1143020, “Antimalarial activity of 1-aryl-3,3-dialkyltriazenes” (2007):

Tests used:
Type in all cases: functional
Plasmodium berghei [1] = experiment: Antimalarial activity as parasitaemia after 7 days against Plasmodium berghei NK65 infected JCL-ICR mice (Mus musculus) at 100 mg/kg
In short: (§1)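 Female mice aged 4–5 weeks, 5 per group, were infected ip on day 0 with 0.2 mL of 1:100 donor blood in saline (3.3×10^6 parasitized erythrocytes). 100 mg/kg was given twice, at 2 and 48 h post-infection, in 5% gum arabic/saline (solids) or corn oil (oils). Tail-blood thin smears on days 3, 7 and 14 were methanol-fixed and Giemsa-stained (2%, 2 h). % infected erythrocytes was counted microscopically.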

Mus musculus [2] = experiment: Survival rate in Plasmodium berghei NK65 infected JCL-ICR mice (Mus musculus) at 100 mg/kg body weight after 14 days; details: 336 h
In short: (§2)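 Female JCL-ICR mice (4–5 weeks), 5 per group, were infected i.p. on day 0 with 0.2 mL of a 1:100 saline dilution of donor-mouse blood (3.3×10^6 parasitized erythrocytes). Triazenes were dosed at 100 mg/kg in 5% gum arabic or corn oil, and chloroquine at 50 mg/kg, twice, at 2 and 48 h post-infection. Controls got 5% gum arabic. Mice were monitored daily, with survival rate at day 14.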

Plasmodium berghei [3] = experiment: Antimalarial activity as parasitaemia after 3 days against Plasmodium berghei NK65 infected JCL-ICR mice (Mus musculus) at 100 mg/kg; in short: as §1
Plasmodium berghei [4] = experiment: Antimalarial activity as parasitaemia after 14 days against Plasmodium berghei NK65 infected JCL-ICR mice (Mus musculus) at 100 mg/kg; in short: as §1
Mus musculus [5] = experiment: Survival rate in Plasmodium berghei NK65 infected JCL-ICR mice (Mus musculus) at 50 mg/kg body weight after 14 days; details: 336 h; in short: as §2
Plasmodium berghei [6] = experiment: Antimalarial activity as parasitaemia after 7 days against Plasmodium berghei NK65 infected JCL-ICR mice (Mus musculus) at 50 mg/kg
In short: (§3)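 Chloroquine reference arm: 5 female mice aged 4–5 weeks per group, infected ip on day 0 with 0.2 mL of 1:100 diluted donor blood (3.3×10^6 parasitized erythrocytes). 50 mg/kg was given at 2 and 48 h post-infection. On days 7 and 14, tail-blood smears were methanol-fixed and stained with 2% Giemsa for 2 h, and % parasitized erythrocytes was scored by microscopy.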

Plasmodium berghei [7] = experiment: Antimalarial activity as parasitaemia after 14 days against Plasmodium berghei NK65 infected JCL-ICR mice (Mus musculus) at 50 mg/kg; in short: as §3

Structure (SMILES) | Activity (Plasmodium berghei [1]) [%] | survival at 100 mg/kg (Mus musculus [2]) [%] | Activity (Plasmodium berghei [3]) [%] | Activity (Plasmodium berghei [4]) [%] | survival at 50 mg/kg (Mus musculus [5]) [%] | Activity (Plasmodium berghei [6]) [%] | Activity (Plasmodium berghei [7]) [%]
Cc1cccc(C)c1/N=N/N(C)C | 53.9 | 0 | 1.7 | – | – | – | –
CN(C)/N=N/c1ccc(C(F)(F)F)cc1 | 17.6 | 80 | 4.8 | 67.9 | – | – | –
Cc1cccc(C)c1/N=N/N1CCCC1 | 54.6 | 40 | 5.6 | 81.7 | – | – | –
Cc1cc(C)c(/N=N/N2CCCCC2)c(C)c1 | 76.4 | 0 | 4.2 | – | – | – | –
FC(F)(F)c1ccc(/N=N/N2CCCC2)cc1 | 66.3 | 0 | 2.9 | – | – | – | –
FC(F)(F)c1ccc(/N=N/N2CCCCC2)cc1 | 44.6 | 0 | 2.3 | – | – | – | –
Cc1cccc(C)c1/N=N/N1CCCCC1 | 76.4 | 0 | 4.2 | – | – | – | –
Cc1cc(C)c(/N=N/N(C)C)c(C)c1 | 12.4 | 40 | 4.4 | 73.3 | – | – | –
Cc1cc(C)c(/N=N/N2CCCC2)c(C)c1 | 38.5 | 60 | 4.1 | 74.6 | – | – | –
CN(C)/N=N/c1ccc(F)cc1 | 53.5 | 20 | 1.7 | 60.4 | – | – | –
CN(C)/N=N/c1ccc(Cl)cc1 | 27 | 60 | 4.8 | 62.5 | – | – | –
CCN(CC)CCCC(C)Nc1ccnc2cc(Cl)ccc12 (configuration not stated) [CHLOROQUINE] | – | – | – | – | 100 | <1 | 8.5
